Source: PubChem (several laboratories)
Most compounds without a hit are left out; they make up all but 6.4% or so of the library.
H69AR growth 86K = proliferation blockers of H69AR lung cancer cells, primary screen, cell-based, human, 86K library. H69AR lung tumor viability, ATP luminescence, 72 h; stronger effect = lower value. viability, % at 10 µM. 85,000 compounds, 6% hits;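 active = viability at or below 40%; inactive = viability above 40%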;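 also: multidrug resistant small cell line overexpressing MRP-1 efflux transporter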
HUVEC inhibit = inhibitors of HUVEC proliferation, primary screen, cell-based, 384-well | CellTiter-Glo luminescence, 72 h; stronger effect = lower value | viability, % at 10 µM (by protocol) | 86,000 compounds, 1.1% hits | AID 648, 2007;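 active = viability at or below 30%; inactive = viability above 30%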
Jurkat viability = cytotoxicity toward Jurkat T cells, primary screen, cytotoxicity control, cell-based, Jurkat E6.1, 60K MLSMR library. Jurkat E6.1 viability, ATP luminescence, 48 h. 56,000 compounds, 1.2% hits. inhibition, % at 4 µM;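 active = inhibition above the mean inhibition of all tested compounds plus 3 SD, cut at about 28% in these data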
Fibroblast inh = antiproliferative effect on LL 47 fibroblasts – human, LL 47 cells, CellTiter-Glo luminescence, primary screen. 85,000 compounds, 1.1% hits. LL 47 human lung fibroblast viability, ATP luminescence; stronger effect = lower value. viability, % at 10 µM;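 active = viability at or below 50% in the single dose screen; inactive = viability above 50%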;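 also: compound exposure lasted 72 h before the ATP readout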
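Material: human lung fibroblast line LL 47, low passage; Evaluation: viability percentage against median untreated-cell control; Buffer or medium: 15% FBS in IMEM; Incubation: 72 h compound exposure at 37 °C after overnight plating; Dosing: 0.1% DMSO in all compound wells; Measured by: CellTiter-Glo luminescence.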
Large screens that a line does not name were inactive.

COc1ccc(S(=O)(=O)N2CCC(C(=O)N3CCCCC3)CC2)cc1Cl	none (no result: Jurkat viability)
CCN(CC)c1ccc(NC(=O)c2cccnc2)c(C)c1	H69AR growth 86K 40 (no result: Jurkat viability)
COc1ccc(-c2cc(=O)n(-c3nc4ccccc4[nH]3)[nH]2)cc1	H69AR growth 86K 39.7, HUVEC inhibit 10.0
Oc1ccc(CNc2ccccc2F)c2cccnc12	H69AR growth 86K 28
Cc1ccccc1NC(=O)c1c(-c2ccccc2)noc1C	none
Cc1nc(N2CCC(C)CC2)c2oc3ccccc3c2n1	H69AR growth 86K 33.6 (no result: Jurkat viability)
C=C(C)COc1ccc(-c2nc(N)nc(C)c2Oc2ccccc2OC)c(O)c1	none
Cc1ccccc1C(=O)N/N=C/c1ccc([N+](=O)[O-])s1	H69AR growth 86K 21, HUVEC inhibit 7.2 (no result: Jurkat viability)
CCOC(=O)N1CCC(NC(=O)c2cnn3c(C(F)(F)F)cc(-c4cccc(OC)c4)nc23)CC1	Fibroblast inh 27
Cc1oc2c(cc(NS(=O)(=O)c3ccc4c5c(cccc35)C(=O)N4)c3ccccc32)c1C(=O)OC(C)C	H69AR growth 86K 31 (no result: Jurkat viability)
O=C(C1CCN(S(=O)(=O)c2cccc3cccnc23)CC1)N1CCN(c2ccc(Cl)cc2)CC1	Jurkat viability 38.0
Cc1cc(C)c(S(=O)(=O)c2ccccc2)c(OC(=O)c2cc(F)c(F)cc2Cl)n1	none (no result: Jurkat viability)
O=C(C1CCN(S(=O)(=O)c2cccc3cccnc23)CC1)N1CCN(c2ccccn2)CC1	none
Oc1ccc(CN2CCCCC2)c2cccnc12	H69AR growth 86K 0.7, Fibroblast inh 3.1 (no result: Jurkat viability)
CCOC(=O)c1cccc2c1-c1ccccc1/C2=N/O	H69AR growth 86K 28, HUVEC inhibit 14
COCCN1Cc2cccc(C(=O)Nc3ccc(S(=O)(=O)N4CCCCCC4)cc3)c2C1=O	H69AR growth 86K 25.0
CCCn1c(SCC(=O)NCc2ccccc2)nnc1-c1ccncc1	none (no result: Jurkat viability)
COc1ccc(-c2nnc3sc(-c4cccs4)nn23)cc1OC	none
COc1ccc(-c2nc3scc(-c4ccccc4)n3n2)cc1	H69AR growth 86K 31
Cc1ccc2c(c1)nnn2C1CCN(S(=O)(=O)c2ccc(C(=O)N(C)C3CCCCC3)cc2)CC1	H69AR growth 86K 32
CCCn1c(NC(=O)c2ccc(Cl)c(S(=O)(=O)N3CCCC3)c2)nc2ccccc21	H69AR growth 86K 10.0
CS(=O)(=O)c1ncc(Cl)c(C(=O)Nc2ccc(N3CCOCC3)cc2)n1	H69AR growth 86K 0.2, Jurkat viability 62.4 (no result: Fibroblast inh)
Cc1cc(=O)[nH]c(N2CCc3ccccc3C2)n1	none (no result: Jurkat viability)
COc1ccc(CNC(=O)Nc2ccc(C)cc2)cc1	none
N=c1c2c(ncn1CCN1CCOCC1)Oc1ccc3ccccc3c1C2c1ccccc1 (configuration not stated)	H69AR growth 86K 2.3, HUVEC inhibit 6.1 (no result: Jurkat viability)
Oc1ccc(Nc2nc(-c3ccc4ccccc4c3)cs2)cc1	H69AR growth 86K 19.2, Fibroblast inh 46.9 (no result: Jurkat viability)
COc1cccc(Nc2cc(C)nc3ccccc23)c1	none
O=C(Cn1cc2c(n1)CCCC2)N1CCc2ccccc21	none
COC(=O)c1nnn(-c2nonc2N)c1-c1cccs1	none
Clc1ccc(OCc2nn3c(-c4ccco4)nnc3s2)c(Cl)c1	H69AR growth 86K 34.4
Cc1ccc(-c2csc3ncnc(N4CCN(C(=O)c5ccccc5)CC4)c23)cc1	H69AR growth 86K 22 (no result: Jurkat viability)
Cc1cc(NC(=O)COC(=O)C(Nc2ccc(C(F)(F)F)cc2Cl)C(C)C)no1 (configuration not stated)	HUVEC inhibit 13
CCOc1cc(C)c(Cl)cc1S(=O)(=O)NCc1ccc2c(c1)OCO2	H69AR growth 86K 22.4
COc1ccc2c(CC(=O)OCC(=O)NC(=O)c3cccn3C)coc2c1	none (no result: Jurkat viability)
CN(Cc1cnn(C)c1)C(=O)C1CCCCC1C(=O)O (configuration not stated)	none (no result: Jurkat viability)
O=C(CCn1c(=S)[nH]c2ccccc2c1=O)N1CCN(c2ccccn2)CC1	none (no result: Jurkat viability)
Cc1ccc(OC(=S)Nc2ccc(F)cc2)cc1	none (no result: Jurkat viability)
CCOC(=O)c1cn2cccnc2n1	none (no result: Jurkat viability)
COc1ccc(NC(=O)N[C@@H](CCSC)C(=O)O)cc1Cl	none
Cc1ccc(NC(=O)C2CCN(S(=O)(=O)c3cccs3)CC2)cc1C	none (no result: Jurkat viability)
CN(C(=O)COc1cc(=O)n(C)c2ccccc12)c1ccc(Br)cc1	none
CCOC(=O)C1CCCN(C(=O)c2sc3nc(-c4ccc(F)cc4)cn3c2C)C1 (configuration not stated)	none
COC(=O)c1ccc(Cn2cnc3c(sc4nc(N5CCOCC5)c5c(c43)CCCC5)c2=O)o1	none (no result: Jurkat viability)
COc1ccc2[nH]c(=O)c(CN(CC3CCCO3)C(=O)Nc3ccccc3OC)cc2c1 (configuration not stated)	H69AR growth 86K 20
COC(=O)c1nn2c(C(F)(F)F)cc(-c3ccc(Br)o3)nc2c1Br	H69AR growth 86K 33 (no result: Jurkat viability)
